Screening results from PubChem BioAssay.
Beta2AR agonist = beta2AR agonists driving receptor internalization, primary screen, cell-based, FAP fluorogen, flow cytometry; response, % (no concentration beside the values); 0.43% of 340,000 active; Am2.2-beta2AR cells;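 active = response above a set limit, near 3 SD of response in nonfluorescent compounds, cut at about 42% in these data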
Target sequence (P07550 whole entry, looked up): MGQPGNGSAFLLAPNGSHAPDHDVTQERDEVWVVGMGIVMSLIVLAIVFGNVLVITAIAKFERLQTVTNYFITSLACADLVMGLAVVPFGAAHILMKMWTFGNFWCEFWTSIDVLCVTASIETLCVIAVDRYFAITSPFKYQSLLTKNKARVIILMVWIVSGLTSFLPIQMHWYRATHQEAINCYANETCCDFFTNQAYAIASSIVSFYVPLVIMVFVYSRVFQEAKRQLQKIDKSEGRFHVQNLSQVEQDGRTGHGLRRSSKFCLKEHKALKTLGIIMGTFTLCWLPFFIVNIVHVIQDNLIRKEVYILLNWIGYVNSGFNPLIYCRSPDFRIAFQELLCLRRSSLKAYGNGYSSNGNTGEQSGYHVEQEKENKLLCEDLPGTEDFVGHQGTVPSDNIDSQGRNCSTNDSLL
ABHD5-PLIN5 inh = ABHD5-PLIN5 interaction inhibitors, primary screen, cell lysate, split luciferase complementation, luminescence; Perilipin-5 (Homo sapiens) + 1-acylglycerol-3-phosphate O-acyltransferase ABHD5 (Homo …; Split G. princeps luciferase complementation, 4 h; inhibition, % at 4 µM; 0.78% of 360,000 active;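 active = inhibition above the mean inhibition across every tested compound plus 3 SD, cut at about 22% in these data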;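 also: 0% = DMSO only wells and the 100% control is not disclosed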
MC4R ag barr = MC4R agonists recruiting beta-arrestin, primary screen, cell-based, luminescence, agonist arm of biased-ligand search. Melanocortin receptor 4 (Homo sapiens), P32245. U2OS MC4R beta-arrestin complementation; percent of melanotan II response, DMSO zero. activation, % at 8.9 µM. 0.98% of 360,000 active. AID 540308, 2011;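 active = activation above a per-plate cutoff, the mean activation of sample wells on that plate plus 3 SD, cut at about 8% in these data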
MC4R antagonist = MC4R antagonists of cAMP signaling, primary screen, cell-based, TR-FRET, antagonist arm of biased-ligand search; MC4R-expressing cells, MTII-stimulated cAMP, LANCE TR-FRET; inhibition, % at 6.5 µM; 0.48% of 360,000 active; AID 540295, 2011;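 active = inhibition above its plate's cutoff, the mean of tested wells on that plate plus 3 SD, cut at about 29% in these data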;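 also: 0% = Melanotan II alone and 100% = Melanotan II plus saturating MCL0020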
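material = U2OS cells stably expressing human melanocortin 4 receptor (MC4R) | also added = Melanotan II challenge | dosing = single nominal compound dose of 6.5 µM | detection = TR-FRET with Eu-cAMP and labeled anti-cAMP, 671 nm | replication = singlicate | timing = compound 30 min, challenge 1 h, detection 1 h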
PfGluPho inh = PfG6PD enzyme inhibitors, primary screen, biochemical, fluorescence intensity, uHTS | glucose-6-phosphate dehydrogenase-6-phosphogluconolactonase (Plasmodium falciparum 3D7) | PfGluPho enzyme, NADPH resazurin-diaphorase fluorescence | inhibition, % at 20 µM | 0.78% of 350,000 active | AID 504690, 2011;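 active = inhibition reaching at least a set limit at 20 µM in the primary screen, cut at about 59% in these data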;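 also: 0% = DMSO wells with substrate and 100% = DMSO wells lacking glucose-6-phosphate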
ABHD5-PLIN5 conf = ABHD5-PLIN5 interaction inhibitors, confirmation, biochemical, luminescence. inhibition, % at 4 µM. 67% of 2,200 active. shares compounds with ABHD5-PLIN5 inh; in the data active = inhibition above about 23%;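 also: 0% = DMSO vehicle wells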
HNF4 split-luc = HNF4 dimerization inhibitors, counter-screen for ABHD5-PLIN5 interaction inhibitor project, biochemical, split-luciferase complementation, luminescence; shares compounds with ABHD5-PLIN5 inh; inhibition, % at 4 µM; 77% of 2,200 active;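 active = mean inhibition across replicate wells exceeding the computed hit threshold, cut at about 13% in these data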;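 also: light from luciferase halves that rejoin when HNF4 fusion proteins dimerize; 0% = DMSO only wells and the 100% control is not given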
* = called active by the depositor. Sampled rows, rich in hits. Any-hit rate of the full collection: about 3%.

For COc1cc(NS(=O)(=O)c2ccc(C)cc2C)cc(OC)c1OC the results were Beta2AR agonist 0.2, ABHD5-PLIN5 inh -0.9, MC4R ag barr -1.5, MC4R antagonist 6.8 and PfGluPho inh 17.9.
N#CC1=C2SCC(O)(c3ccccc3)N2C(=O)CC1c1ccccc1 (configuration not stated) was read as Beta2AR agonist 11.9, ABHD5-PLIN5 inh -2.2, MC4R ag barr -3.1, MC4R antagonist -18.3 and PfGluPho inh 7.8.
`CC(=O)Nc1ccc(NC(=O)CSc2ccc3nnc(CCNS(=O)(=O)c4ccc(C)cc4)n3n2)cc1` gave Beta2AR agonist -5.8, ABHD5-PLIN5 inh 5.4, MC4R ag barr 1.5, MC4R antagonist -7.5 and PfGluPho inh -11.4.
`COc1cc(C=C2CCCC(=Cc3ccc(OCC4CO4)c(OC)c3)C2=O)ccc1OCC1CO1` (configuration not stated) gave ABHD5-PLIN5 inh 24.4*, MC4R ag barr -0.2, MC4R antagonist 12.3, PfGluPho inh 5.1, ABHD5-PLIN5 conf 36.8* and HNF4 split-luc 20.8*.
Screening Cc1c(Cl)cccc1NC(CC(=O)c1ccccc1)C(=O)O (configuration not stated) returned Beta2AR agonist 0.6, ABHD5-PLIN5 inh 83.7*, MC4R ag barr -1.1, MC4R antagonist 4.7, PfGluPho inh 12.0, ABHD5-PLIN5 conf 57.2* and HNF4 split-luc 107.8*.
Screening CC(C)C[C@@H](COCc1ccc([N+](=O)[O-])cc1)N1CCN(C(=O)c2ccc(C(F)(F)F)cc2)CCC1=O returned ABHD5-PLIN5 inh 0.6.
For C/C(=N\NC1=NCCN1)c1ccc(N)c([N+](=O)[O-])c1 the results were Beta2AR agonist -1.5, ABHD5-PLIN5 inh 1.2, MC4R ag barr -3.7, MC4R antagonist -10.5 and PfGluPho inh 13.9.
`O=C(NCc1ccccc1Cl)c1[nH]c(C(F)(F)F)nc1-c1ccccc1` gave ABHD5-PLIN5 inh -4.0.
CC(C)(C)c1cc(=O)n(-c2ccccc2)[nH]1 was read as Beta2AR agonist 10.8, ABHD5-PLIN5 inh 25.7*, MC4R ag barr -0.1, MC4R antagonist -5.4, PfGluPho inh 41.9, ABHD5-PLIN5 conf -19.9 and HNF4 split-luc -16.8.
NC(=O)c1nsc(C(=O)N(Cc2ccccc2Cl)C(C(=O)NCC2CCCO2)c2ccc(O)cc2)c1N (configuration not stated) was read as Beta2AR agonist 5.4, ABHD5-PLIN5 inh 6.2, MC4R ag barr -1.1, MC4R antagonist -2.3 and PfGluPho inh -1.6.
C=C1C(=O)c2sccc2C(c2ccc(OC)c(OC)c2)C1COC(C)=O (configuration not stated) was read as Beta2AR agonist 102.3*, ABHD5-PLIN5 inh 78.9*, MC4R ag barr 0.7, MC4R antagonist -10.8, PfGluPho inh 10.6, ABHD5-PLIN5 conf 95.2* and HNF4 split-luc 108.1*.
For COc1cccc(C(=O)/C=C/c2ccc(N3CCCCC3)c([N+](=O)[O-])c2)c1 the results were Beta2AR agonist 1.8, ABHD5-PLIN5 inh 29.0*, MC4R ag barr -2.3, MC4R antagonist -1.4, PfGluPho inh 17.9, ABHD5-PLIN5 conf 86.6* and HNF4 split-luc 73.1*.
`Cc1ccc(NC(=O)c2cc(S(=O)(=O)N3CCOCC3)ccc2Cl)cc1S(=O)(=O)N1CCOCC1` gave Beta2AR agonist -7.3, ABHD5-PLIN5 inh -4.8, MC4R ag barr -1.1, MC4R antagonist 7.2 and PfGluPho inh 6.4.
CC(=O)Nc1ccc(OC(F)(F)C(F)F)c(NC(C)=O)c1 was read as Beta2AR agonist -2.1, ABHD5-PLIN5 inh 8.0, MC4R ag barr -0.9, MC4R antagonist 10.5 and PfGluPho inh -2.7.
`COc1ccc(NC(=S)N2CCN(Cc3ccco3)CC2)c(OC)c1` gave Beta2AR agonist 3.0, ABHD5-PLIN5 inh 23.5*, MC4R ag barr 4.4, MC4R antagonist 14.5, PfGluPho inh -22.6, ABHD5-PLIN5 conf 3.4 and HNF4 split-luc 13.6*.
Cn1c(N)c(C(=O)N2CCN(c3ccccc3)CC2)c(=O)n(C)c1=O was read as ABHD5-PLIN5 inh -0.1, MC4R ag barr -1.2, MC4R antagonist 3.4 and PfGluPho inh 15.6.
`CCN(CC)C(=O)CSc1nc2ccccc2c(=O)n1OC(C)C` gave Beta2AR agonist -0.6, ABHD5-PLIN5 inh 24.1*, MC4R ag barr 2.4, MC4R antagonist -8.7, PfGluPho inh -13.9, ABHD5-PLIN5 conf 0.6 and HNF4 split-luc -1.5.
`COc1ccc(CN2[C@@H](CC(C)=O)c3ccc(/C=C/C(C)=O)cc3S2(=O)=O)cc1` gave Beta2AR agonist 8.8, ABHD5-PLIN5 inh 34.7*, MC4R ag barr -1.6, MC4R antagonist -11.0, PfGluPho inh 9.3, ABHD5-PLIN5 conf 70.4* and HNF4 split-luc 62.3*.
O=C(/C=C/c1cccc([N+](=O)[O-])c1)c1ccco1 was read as Beta2AR agonist 7.1, ABHD5-PLIN5 inh 70.8*, MC4R ag barr -2.8, MC4R antagonist 17.4, PfGluPho inh 1.3, ABHD5-PLIN5 conf 96.5* and HNF4 split-luc 97.3*.
COc1ccc(Cl)cc1C(=O)Nn1c(C)nc2ccccc2c1=O was read as Beta2AR agonist -17.2, ABHD5-PLIN5 inh 8.5, MC4R ag barr 1.0, MC4R antagonist 4.1 and PfGluPho inh 10.2.
`CC(=O)/C=C/c1ccc2ccccc2n1` gave Beta2AR agonist 15.4, ABHD5-PLIN5 inh 85.1*, MC4R ag barr 0.4, MC4R antagonist 3.9, PfGluPho inh 3.1, ABHD5-PLIN5 conf 83.6* and HNF4 split-luc 91.1*.
Cc1nc2scc(-c3ccco3)c2c(=O)n1/N=C/N(C)C was read as Beta2AR agonist 0.8, ABHD5-PLIN5 inh 42.6*, MC4R ag barr -0.7, MC4R antagonist -7.8, PfGluPho inh 24.9, ABHD5-PLIN5 conf 18.6 and HNF4 split-luc 28.9*.
For CN(C)c1ccc2cc(S(=O)(=O)O)cc(O)c2c1 the results were Beta2AR agonist -4.2, ABHD5-PLIN5 inh 26.5*, MC4R ag barr 0.7, MC4R antagonist 2.0, PfGluPho inh 49.9, ABHD5-PLIN5 conf 9.3 and HNF4 split-luc 12.7*.
